Data on eight compounds can be found in PubChem BioAssay AID623917 (The Scripps Research Institute Molecular Screening Center, 2012).

Each structure is given as a SMILES string. Active and inactive are the calls of the source.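 Rule for the calls: active = E. coli viability under 80% of the solvent control at every tested dose; inactive = viability of 80% or more at every tested dose.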

This assay concerns E. coli V66 viability, colony formation, Hfr cross. The experiment in a line: recipient strain toxicity in Hfr mating – colony formation, Hfr recombination, cytotoxicity control for AddAB inhibitor project, dose response (AID 623917). The settings on record: stronger effect = lower value. A digest of the protocol: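 Signal: colony counts on non-selective agar plates, CFU/mL; assay system: E. coli V66 recipient cells; compound: five doses, 0.03–100 µM; incubation: 1 h growth with compound, 1.5 h overall; benchmarks: DMSO control; medium: LB broth; evaluation: V66 CFU/mL as percent of DMSO control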
What is called viability is the share of living cells, or the viability signal relative to a control. For the compound `CCn1cc(C(=O)O)c(=O)c2cnc(N3CCN(C(=S)Nc4ccccc4C(F)(F)F)CC3)nc21`, the viability was 90% (inactive).

As to `CCn1cc(C(=O)O)c(=O)c2cc(F)c(N3CCN(C(=S)Nc4cccc(C(F)(F)F)c4)CC3)cc21`, the viability is 12%.

Take `O=C(Nc1ncccn1)c1ccc([N+](=O)[O-])o1`: the viability is 100% (inactive).

`O=C(NCc1cccnc1)c1ccc([N+](=O)[O-])o1`: the viability was 100% (inactive).

Regarding `C=CCn1c(Sc2ncc([N+](=O)[O-])s2)n[nH]c1=O`, the viability is 90% (inactive).

Consider `CCn1cc(C(=O)O)c(=O)c2cnc(N3CCN(C(=S)Nc4cccc(C(F)(F)F)c4)CC3)nc21`, for which the viability was 100% (inactive).

In the case of `CC1CCc2c(sc(NC(=O)c3ccc([N+](=O)[O-])o3)c2C#N)C1` (stereo not drawn), the viability was 90% (inactive).

As for `CCn1cc(C(=O)O)c(=O)c2cnc(N3CCNCC3)nc21`, the viability was 90% (inactive).
